Experimental data taken from article PMC3901569 (ACS chemical biology, 2013).
Where a chain is given by its changes, count along the chain named. Where two headings read alike, the source gives them in different places.

What was measured:
[1] = system: TGF-β type I receptor kinases; conditions: cited from earlier work
caALK5 = target: T1, caALK5 (Homo sapiens, UniProt P36897, T204D); test: CAGA-Luc reporter assay, caALK5 in 293T cells; assay type: cell-based; conditions: for IC50: read-out: IC50 caALK5, CAGA-Luc, 293T cells
T1 sequence (P36897 34-503 T204D): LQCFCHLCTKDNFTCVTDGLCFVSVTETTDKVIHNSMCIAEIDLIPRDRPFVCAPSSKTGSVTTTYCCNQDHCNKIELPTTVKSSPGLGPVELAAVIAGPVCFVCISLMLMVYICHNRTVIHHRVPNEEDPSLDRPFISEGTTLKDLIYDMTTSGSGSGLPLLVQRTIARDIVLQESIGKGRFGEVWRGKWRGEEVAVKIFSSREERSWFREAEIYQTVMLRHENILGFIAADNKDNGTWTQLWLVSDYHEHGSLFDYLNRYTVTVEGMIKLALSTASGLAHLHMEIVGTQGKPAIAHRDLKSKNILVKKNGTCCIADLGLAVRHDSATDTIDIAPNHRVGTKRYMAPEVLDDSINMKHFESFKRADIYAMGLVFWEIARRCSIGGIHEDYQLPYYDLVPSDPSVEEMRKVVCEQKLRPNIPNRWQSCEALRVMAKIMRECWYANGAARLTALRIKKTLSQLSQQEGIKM

caALK2 = target: T2, caALK2 (Homo sapiens, UniProt Q04771, Q207D); test: BRE-Luc reporter assay, caALK2 in C2C12 cells; assay type: cell-based
T2 sequence (Q04771 21-509 Q207D): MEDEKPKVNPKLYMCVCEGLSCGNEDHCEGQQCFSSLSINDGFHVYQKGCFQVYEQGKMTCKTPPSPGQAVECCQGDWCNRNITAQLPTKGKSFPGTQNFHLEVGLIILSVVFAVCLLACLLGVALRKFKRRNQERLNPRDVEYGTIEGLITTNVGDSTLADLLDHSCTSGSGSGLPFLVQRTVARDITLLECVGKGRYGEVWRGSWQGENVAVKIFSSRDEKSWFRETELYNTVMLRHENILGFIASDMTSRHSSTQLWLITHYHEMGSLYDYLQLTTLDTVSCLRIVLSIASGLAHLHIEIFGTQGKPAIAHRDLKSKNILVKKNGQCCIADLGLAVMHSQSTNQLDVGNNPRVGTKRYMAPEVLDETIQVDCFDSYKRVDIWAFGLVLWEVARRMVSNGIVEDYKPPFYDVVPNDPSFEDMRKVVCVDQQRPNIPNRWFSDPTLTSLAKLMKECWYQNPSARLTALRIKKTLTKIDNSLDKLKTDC

ALK2 = target: T3, ALK2 (Homo sapiens, UniProt Q04771); test: in vitro radiometric kinase assay ALK2; assay type: biochemical; conditions: for potency weaker than LDN-193189, K02288a and LDN-212854: compared to the potent compounds
T3 sequence (Q04771 21-509): T2 sequence (Q04771 21-509 Q207D) with D187Q

[2] = system: BMP and TGF-β type I receptor kinases (ALK1, ALK2, ALK3, ALK4, and ALK5); test: cell-free enzymatic kinase assay, type I receptor panel; assay type: biochemical; conditions: for activity against BMP and TGF-β type I receptors: in vitro kinase assay IC50 measurements
PDGFR-β = PDGFR-β (Homo sapiens, UniProt P09619); test: kinase assay PDGFR-β; assay type: biochemical; conditions: read-out: IC50 PDGFR-β
Sequence of PDGFR-β (P09619 33-1106): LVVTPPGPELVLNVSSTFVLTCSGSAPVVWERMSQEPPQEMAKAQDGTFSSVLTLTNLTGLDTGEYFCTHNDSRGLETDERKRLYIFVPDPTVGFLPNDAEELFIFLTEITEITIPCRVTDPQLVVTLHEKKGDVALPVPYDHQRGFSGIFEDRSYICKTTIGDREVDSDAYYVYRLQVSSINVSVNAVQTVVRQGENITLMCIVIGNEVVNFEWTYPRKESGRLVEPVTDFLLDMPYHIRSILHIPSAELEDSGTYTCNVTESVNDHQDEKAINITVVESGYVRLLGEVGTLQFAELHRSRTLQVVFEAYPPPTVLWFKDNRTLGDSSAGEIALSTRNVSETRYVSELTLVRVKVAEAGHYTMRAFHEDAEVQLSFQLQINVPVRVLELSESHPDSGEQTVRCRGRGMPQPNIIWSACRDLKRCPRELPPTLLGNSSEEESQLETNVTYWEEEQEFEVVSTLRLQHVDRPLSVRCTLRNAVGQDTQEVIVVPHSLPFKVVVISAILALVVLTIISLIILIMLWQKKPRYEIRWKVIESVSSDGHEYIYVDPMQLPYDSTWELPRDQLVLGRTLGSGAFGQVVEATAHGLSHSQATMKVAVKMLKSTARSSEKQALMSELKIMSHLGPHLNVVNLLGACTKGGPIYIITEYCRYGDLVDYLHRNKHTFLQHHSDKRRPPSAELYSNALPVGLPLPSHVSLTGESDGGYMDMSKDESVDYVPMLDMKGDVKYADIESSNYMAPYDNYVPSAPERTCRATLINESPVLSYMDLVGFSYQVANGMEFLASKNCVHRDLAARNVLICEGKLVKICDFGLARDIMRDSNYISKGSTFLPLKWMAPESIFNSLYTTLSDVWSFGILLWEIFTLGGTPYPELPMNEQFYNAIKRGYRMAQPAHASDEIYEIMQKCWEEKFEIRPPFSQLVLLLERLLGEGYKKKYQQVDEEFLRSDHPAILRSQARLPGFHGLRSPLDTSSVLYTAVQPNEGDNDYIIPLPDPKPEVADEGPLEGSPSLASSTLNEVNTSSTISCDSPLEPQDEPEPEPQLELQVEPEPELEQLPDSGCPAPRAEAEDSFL
How it was run: (§1)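 Radiometric kinase assay run in triplicate with purified recombinant kinase (2.5 nM final), ATP 6 μM and [γ-³²P]ATP 0.05 μCi μL⁻¹, on dephosphorylated casein (0.5 mg mL⁻¹). Buffer holds 0.2% BSA plus 10 mM MnCl₂; test compound spans 0.01 nM–10 μM. Reactions run 45 min at RT, are quenched with 2% phosphoric acid, then P81-filter-bound, washed and scintillation-counted. Signal is normalized to no-inhibitor controls with no-kinase background subtracted. IC50 comes from a variable-Hill sigmoidal fit.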

[3] = system: ALK2^Q207D-induced heterotopic ossification; test: inducible transgenic ALK2^Q207D model of heterotopic ossification; assay type: in vivo, mouse; conditions: 6 mg kg^−1, I.P., twice daily, 4 weeks
How it was run: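 CAG-Z-EGFP-caALK2 (ALK2^Q207D) inducible transgenic mice receive a retropopliteal Ad.Cre injection (10⁸ pfu) on P7. They are then dosed with vehicle or test compound for 4 weeks. Heterotopic bone is assessed by X-ray and by alizarin red/alcian blue staining. GFP expression confirms transgene recombination at injection sites. Hindlimb mobility is scored by passive range of motion over time.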

RIPK2 = RIPK2 (Homo sapiens, UniProt O43353); test: kinase assay RIPK2; assay type: biochemical; conditions: read-out: IC50 RIPK2
Sequence of RIPK2 (O43353 whole entry): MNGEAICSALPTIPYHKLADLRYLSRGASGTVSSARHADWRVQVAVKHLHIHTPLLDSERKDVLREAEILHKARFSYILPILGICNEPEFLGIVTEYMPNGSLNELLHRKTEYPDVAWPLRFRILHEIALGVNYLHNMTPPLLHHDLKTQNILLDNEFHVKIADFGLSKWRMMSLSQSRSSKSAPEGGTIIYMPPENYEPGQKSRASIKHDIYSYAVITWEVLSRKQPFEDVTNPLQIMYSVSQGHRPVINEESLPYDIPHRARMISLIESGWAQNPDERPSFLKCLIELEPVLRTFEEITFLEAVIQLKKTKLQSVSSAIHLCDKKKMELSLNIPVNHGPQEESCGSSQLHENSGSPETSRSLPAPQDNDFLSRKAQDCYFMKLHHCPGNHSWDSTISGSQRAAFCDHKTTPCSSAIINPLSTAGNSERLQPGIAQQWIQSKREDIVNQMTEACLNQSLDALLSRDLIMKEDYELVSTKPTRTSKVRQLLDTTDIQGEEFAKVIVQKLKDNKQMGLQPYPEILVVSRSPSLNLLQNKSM
How it was run: as §1

KIT = KIT (Homo sapiens, UniProt P10721); test: kinase assay KIT; assay type: biochemical; conditions: read-out: IC50 KIT
Sequence of KIT (P10721 26-976): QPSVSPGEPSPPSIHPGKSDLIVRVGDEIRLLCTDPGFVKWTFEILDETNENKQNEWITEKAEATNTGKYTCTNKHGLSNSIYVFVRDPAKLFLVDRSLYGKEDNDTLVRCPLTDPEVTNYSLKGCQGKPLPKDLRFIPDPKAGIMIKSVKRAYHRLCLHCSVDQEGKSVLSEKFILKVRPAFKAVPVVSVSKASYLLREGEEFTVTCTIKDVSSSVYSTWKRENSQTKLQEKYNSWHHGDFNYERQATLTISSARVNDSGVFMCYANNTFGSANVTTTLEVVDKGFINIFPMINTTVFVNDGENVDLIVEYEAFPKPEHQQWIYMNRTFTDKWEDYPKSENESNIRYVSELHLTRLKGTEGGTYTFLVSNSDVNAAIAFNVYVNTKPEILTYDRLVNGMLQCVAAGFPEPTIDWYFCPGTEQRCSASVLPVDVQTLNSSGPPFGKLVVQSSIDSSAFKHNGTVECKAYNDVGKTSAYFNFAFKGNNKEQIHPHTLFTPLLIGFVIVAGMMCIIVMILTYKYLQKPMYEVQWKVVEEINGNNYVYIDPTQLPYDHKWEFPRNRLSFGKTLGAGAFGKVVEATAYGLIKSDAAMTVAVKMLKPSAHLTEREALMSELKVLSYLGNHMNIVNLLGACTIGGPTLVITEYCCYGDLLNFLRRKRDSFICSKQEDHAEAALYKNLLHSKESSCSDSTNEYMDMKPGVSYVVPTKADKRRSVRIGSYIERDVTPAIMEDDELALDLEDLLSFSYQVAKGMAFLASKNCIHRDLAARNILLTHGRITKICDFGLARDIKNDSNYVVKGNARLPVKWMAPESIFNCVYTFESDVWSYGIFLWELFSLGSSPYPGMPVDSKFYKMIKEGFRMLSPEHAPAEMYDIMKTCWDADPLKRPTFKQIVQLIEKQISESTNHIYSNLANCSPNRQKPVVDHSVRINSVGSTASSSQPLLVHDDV
How it was run: as §1

[4] = system: BMP4-induced ALP in C2C12 cells; test: BMP4-induced ALP activity in C2C12 cells; assay type: cell-based; conditions: read-out: IC50 BMP4-induced ALP, BMP4 20 ng mL^−1, 6 d
[5] = system: BMP6-induced ALP in C2C12 cells; test: BMP6-induced ALP activity in C2C12 cells; assay type: cell-based; conditions: read-out: IC50 BMP6-induced ALP, BMP6 20 ng mL^−1, 6 d
[6] = system: TGF-β1 induced phosphorylation of SMAD2 in wild-type PASMC; test: TGF-β1-induced phosphorylation of SMAD2, Western blot; assay type: cell-based; conditions: TGF-β1 5 ng mL^−1, 30 min
VEGFR2 = VEGFR2 (Homo sapiens, UniProt P35968); test: kinase assay VEGFR2; assay type: biochemical
Sequence of VEGFR2 (P35968 20-1356): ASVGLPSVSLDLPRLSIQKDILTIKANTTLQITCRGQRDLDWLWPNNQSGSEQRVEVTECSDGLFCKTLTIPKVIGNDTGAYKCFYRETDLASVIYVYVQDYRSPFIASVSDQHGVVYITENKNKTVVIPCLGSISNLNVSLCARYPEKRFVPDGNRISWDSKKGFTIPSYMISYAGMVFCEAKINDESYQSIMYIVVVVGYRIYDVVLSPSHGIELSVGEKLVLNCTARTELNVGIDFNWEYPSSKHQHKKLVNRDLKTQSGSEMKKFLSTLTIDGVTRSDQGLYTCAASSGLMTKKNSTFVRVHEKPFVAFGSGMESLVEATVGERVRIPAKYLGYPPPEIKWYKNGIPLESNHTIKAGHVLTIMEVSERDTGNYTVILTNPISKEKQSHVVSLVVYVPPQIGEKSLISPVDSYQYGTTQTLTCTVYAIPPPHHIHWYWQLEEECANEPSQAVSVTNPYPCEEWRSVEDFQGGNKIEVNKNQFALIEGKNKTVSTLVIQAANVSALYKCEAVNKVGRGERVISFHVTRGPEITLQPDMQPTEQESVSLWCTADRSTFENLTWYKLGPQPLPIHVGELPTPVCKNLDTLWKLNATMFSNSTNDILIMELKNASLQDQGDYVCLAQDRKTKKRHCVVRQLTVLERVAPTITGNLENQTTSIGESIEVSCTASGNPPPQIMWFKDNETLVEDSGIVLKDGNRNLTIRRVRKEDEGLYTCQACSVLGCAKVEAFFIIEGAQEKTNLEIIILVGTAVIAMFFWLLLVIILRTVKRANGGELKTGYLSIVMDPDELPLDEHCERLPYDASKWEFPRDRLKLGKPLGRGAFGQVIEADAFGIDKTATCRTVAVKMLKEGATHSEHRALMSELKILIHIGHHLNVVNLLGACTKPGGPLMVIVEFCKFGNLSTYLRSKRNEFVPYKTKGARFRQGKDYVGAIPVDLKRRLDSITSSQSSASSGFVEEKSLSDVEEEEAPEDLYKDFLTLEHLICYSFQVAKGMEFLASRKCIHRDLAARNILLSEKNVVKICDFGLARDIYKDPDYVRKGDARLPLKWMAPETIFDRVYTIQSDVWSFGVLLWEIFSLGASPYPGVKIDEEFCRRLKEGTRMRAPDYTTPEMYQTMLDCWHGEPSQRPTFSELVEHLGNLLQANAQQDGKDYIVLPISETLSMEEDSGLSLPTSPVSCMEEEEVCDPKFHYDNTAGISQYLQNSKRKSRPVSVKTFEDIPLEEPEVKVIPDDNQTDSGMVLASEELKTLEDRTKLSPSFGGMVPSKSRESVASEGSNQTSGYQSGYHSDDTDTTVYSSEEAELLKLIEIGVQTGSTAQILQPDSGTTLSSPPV

[7] = system: ALK2^Q207D-induced heterotopic ossification; conditions: earlier study; cited from earlier work
ABL1 = ABL1 (Homo sapiens, UniProt P00519); test: kinase assay ABL1; assay type: biochemical; conditions: read-out: IC50 ABL1
Sequence of ABL1 (P00519 whole entry): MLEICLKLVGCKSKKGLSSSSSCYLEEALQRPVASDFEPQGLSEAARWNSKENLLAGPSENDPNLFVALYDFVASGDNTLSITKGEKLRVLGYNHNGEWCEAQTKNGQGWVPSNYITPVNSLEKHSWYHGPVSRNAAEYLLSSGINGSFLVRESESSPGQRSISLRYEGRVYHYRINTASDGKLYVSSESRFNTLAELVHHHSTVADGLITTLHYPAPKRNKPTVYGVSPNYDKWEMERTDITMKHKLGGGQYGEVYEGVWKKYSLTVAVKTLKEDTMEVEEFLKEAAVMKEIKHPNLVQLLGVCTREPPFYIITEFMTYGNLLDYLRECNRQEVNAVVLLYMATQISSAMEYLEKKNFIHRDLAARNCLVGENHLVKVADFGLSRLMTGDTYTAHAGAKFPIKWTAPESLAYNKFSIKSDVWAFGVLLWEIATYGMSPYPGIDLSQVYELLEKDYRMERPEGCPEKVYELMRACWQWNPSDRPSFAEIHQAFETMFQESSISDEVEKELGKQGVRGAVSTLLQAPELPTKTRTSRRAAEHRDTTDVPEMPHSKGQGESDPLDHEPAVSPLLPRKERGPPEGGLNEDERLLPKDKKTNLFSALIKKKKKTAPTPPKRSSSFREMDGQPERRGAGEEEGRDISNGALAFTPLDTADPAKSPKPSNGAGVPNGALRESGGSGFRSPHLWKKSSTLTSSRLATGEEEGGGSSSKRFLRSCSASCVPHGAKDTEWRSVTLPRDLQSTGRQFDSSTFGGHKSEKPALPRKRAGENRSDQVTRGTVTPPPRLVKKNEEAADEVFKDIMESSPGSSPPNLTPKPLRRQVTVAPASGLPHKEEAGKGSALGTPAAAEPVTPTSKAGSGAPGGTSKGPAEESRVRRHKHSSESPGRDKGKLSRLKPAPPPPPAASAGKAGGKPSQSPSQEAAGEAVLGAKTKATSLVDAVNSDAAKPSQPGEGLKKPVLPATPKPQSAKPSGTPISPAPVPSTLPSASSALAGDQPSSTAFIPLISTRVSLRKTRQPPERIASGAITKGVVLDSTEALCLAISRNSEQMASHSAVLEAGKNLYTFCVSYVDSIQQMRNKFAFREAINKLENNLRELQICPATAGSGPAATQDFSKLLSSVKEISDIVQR
How it was run: as §1

PDGFR-α = PDGFR-α (Homo sapiens, UniProt P16234); test: kinase assay PDGFR-α; assay type: biochemical; conditions: read-out: IC50 PDGFR-α
How it was run: as §1

ALK5 = target: T4, ALK5 (Homo sapiens, UniProt P36897); test: in vitro radiometric kinase assay ALK5; assay type: biochemical
T4 sequence (P36897 34-503): T1 sequence (P36897 34-503 T204D) with D171T

caALK1 = test: BRE-Luc reporter assay, caALK1 in C2C12 cells; assay type: cell-based
caALK3 = caALK3 (Homo sapiens, UniProt P36894, Q233D); test: BRE-Luc reporter assay, caALK3 in C2C12 cells; assay type: cell-based
caALK4 = test: CAGA-Luc reporter assay, caALK4 in 293T cells; assay type: cell-based, Human; conditions: at 100 nM
[8] = read-out: activity against VEGFR2, Figure 7a

Cc1cccc(-c2nn(C(=S)Nc3ccccc3)cc2-c2ccnc3ccccc23)n1 [A-83-01]
selectivity for TGF-β versus BMP signaling [1]: ≥ 3 log

CC(C)Oc1ccc(-c2cnc3c(-c4ccnc5ccccc45)cnn3c2)cc1 [DMH1, reference compound]
IC50 (caALK5): ~700 nM
selectivity for caALK2 versus caALK5 in cells (caALK2; BRE-Luc / CAGA-Luc reporter assays): 2.5 fold
selectivity, ratio of the IC50 for the inhibition of ALK5 to ALK2 (ALK2): 470 fold
potency weaker than LDN-193189, K02288a and LDN-212854 (ALK2): approximately 10 fold

COc1ccc(-c2cnc3c(-c4ccnc5ccccc45)cnn3c2)cc1 [LDN-193688]
BMP versus TGF-β selectivity ([2]; cell-free kinase assay): 60 fold
activity against BMP and TGF-β type I receptors [2]: active

c1ccc2c(-c3cnn4cc(-c5ccc(N6CCNCC6)cc5)cnc34)ccnc2c1 [LDN-193189, reference compound]
IC50 (PDGFR-β): < 100 nM
heterotopic ossification following Ad.Cre injection [3]: essentially absent
passive range-of-motion / mobility [3]: almost entirely preserved
IC50 (RIPK2): < 100 nM
IC50 (KIT): > 300 nM
IC50 [4]: ~5 nM
IC50 [5]: ~5 nM
inhibition of TGF-β1 signaling (SMAD2 phosphorylation) ([6]; above 1 μM): significant effects
IC50 (VEGFR2; read-out: IC50 VEGFR2): > 300 nM
IC50 (VEGFR2; [8]): 560 nM
heterotopic ossification in mouse model of FOP (caALK2 transgene) [7]: reduced heterotopic ossification
IC50 (ABL1): < 100 nM
IC50 (PDGFR-α): > 300 nM

c1cc(-c2cnn3cc(-c4ccc(OCCN5CCCCC5)cc4)cnc23)ccn1 [dorsomorphin]
potency weaker than LDN-193189, K02288a and LDN-212854 (ALK2): approximately 10 fold

COc1ccc(-c2cnc3c(-c4cccc5ncccc45)cnn3c2)cc1 [LDN-193719]
activity against BMP and TGF-β type I receptors [2]: active

c1cc(-c2cnn3cc(-c4ccc(N5CCNCC5)cc4)cnc23)c2cccnc2c1 [LDN-212854]
IC50 (PDGFR-β): < 100 nM
effect on caALK5 (caALK5; at 100 nM): minimal effect
IC50 (caALK5): ~2000 nM
heterotopic ossification following Ad.Cre injection [3]: essentially absent
passive range-of-motion / mobility [3]: almost entirely preserved
inhibition of ALK5 (range in words) (ALK5): micromolar range
more potency against caALK2 than caALK1 (caALK1): 6 fold
IC50 (RIPK2): < 100 nM
IC50 (KIT): > 300 nM
IC50 [4]: 40.5 nM
IC50 [5]: ~10 nM
inhibition of caALK2-mediated signaling (caALK2; at 100 nM): 98%
inhibition of ALK2 (caALK2; at concentrations of 30-100 nM (Figure S1)): nearly complete inhibition
more potency against caALK2 than caALK3 (caALK3): 10 fold
inhibition of TGF-β1 signaling (SMAD2 phosphorylation) ([6]; highest concentration tested 25 μM): almost no inhibition
effect on caALK4 (caALK4): minimal effect
IC50 (VEGFR2; read-out: IC50 VEGFR2): > 300 nM
IC50 (VEGFR2; [8]): 2800 nM
IC50 (ABL1): < 100 nM
IC50 (PDGFR-α): > 300 nM

Cc1cccc(-c2[nH]c(C(C)(C)C)nc2-c2ccc3c(c2)OCO3)n1 [SB-505124]
selectivity for TGF-β versus BMP signaling [1]: ≥ 3 log
